Experimental data published in ChEMBL document CHEMBL1122652, “Intensely potent morpholinyl anthracyclines” (J Med Chem, 1984).
The source made the active and inactive calls.

Assays:
Nucleic Acid [1] = assay: Inhibition of [3H]thymidine incorporation into proliferating L1210 cells.; type: functional, cell-based; conditions: Mus musculus
Method in brief: (§1)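 Actively growing L1210 cells in culture were exposed to drug, which was first dissolved in Me2SO and diluted to 1% Me2SO final. Incorporation of [3H]thymidine into DNA or [3H]uridine into RNA was measured. ED50 is the drug concentration giving 50% inhibition.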

Nucleic Acid [2] = assay: Inhibition of [3H]uridine incorporation into proliferating L1210 cells.; type: functional, cell-based; conditions: Mus musculus; method in brief: as §1
Calf thymus DNA [3] = assay: (§2) Effect on thermal denaturation temperature (delta Tm) of helical DNA; type: nucleic-acid assay; conditions: Bos taurus
Method in brief: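 ΔTm was taken as the Tm of the drug–calf thymus DNA complex minus the Tm of DNA alone. Drug was at 5.2 × 10^-6 M in 0.01 M phosphate buffer (pH 7) containing EDTA and 5% Me2SO. Values below 1 were considered insignificant binding.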

Calf thymus DNA [4] = assay: Change in thermal denaturation temperature of calf thymus DNA; type: nucleic-acid assay; conditions: Bos taurus
Method in brief: (§3)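 Calf thymus DNA with drug at 5.2 X 10^-6 M in 0.01 M phosphate buffer pH 7 containing EDTA and 5% Me2SO. ΔTm is the thermal denaturation temperature of the DNA–drug complex minus that of DNA alone. Values <1 count as insignificant binding.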

Mus musculus [5] = assay: Antitumor activity against mice baering P388 leukemia (10e6 cells) implanted ip on day 0, after treatment with single ip dose 0.4 mg/kg on day 1.; type: functional; conditions: route intraperitoneal
Mus musculus [6] = assay: Antitumor activity against mice baering P388 leukemia (10e6 cells) implanted ip on day 0, after treatment with single ip dose 0.05 mg/kg on day 1.; type: functional; conditions: route intraperitoneal
Method in brief: (§4)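 Mice implanted ip with 10^6 P388 leukemia cells on day 0, then dosed ip either once on day 1 or on days 5, 9 and 13 once the tumour was systemic. Efficacy is T/C, the mean survival time of treated over control mice, expressed as %. T/C > 120% counts as active. The optimum dose is reported.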

Mus musculus [7] = assay: Antitumor activity against mice baering P388 leukemia (10e6 cells) implanted ip on day 0, after treatment with three ip doses (0.2 mg/kg) on day 5,9,13 when tumor became systemic.; type: functional; method in brief: as §4
[8] = Partition coefficient (log P) was the log of ratio of concentration in octanol / water partitioned concentration in phosphate buffer at pH 7.4.; type: physicochemical
Mus musculus [9] = assay: Antitumor activity against mice bearing B16 melanoma implanted ip on day 0, after treatment with three ip doses 10 mg/kg on day 1,5,9 when tumor had become systemic.; type: functional; conditions: route intraperitoneal
Mus musculus [10] = assay: Antitumor activity against mice baering P388 leukemia (10e6 cells) implanted ip on day 0, after treatment with three ip doses (8 mg/kg) on day 5,9,13 when tumor became systemic.; type: functional
Mus musculus [11] = assay: Antitumor activity against mice baering P388 leukemia (10e6 cells) implanted ip on day 0, after treatment with single ip dose 7.5 mg/kg on day 1.; type: functional; conditions: route intraperitoneal
Mus musculus [12] = assay: Antitumor activity against mice bearing L1210 leukemia implanted ip on day 0, after treatment with single ip dose 10 mg/kg on day 1.; type: functional; conditions: route intraperitoneal
Mus musculus [13] = assay: Antitumor activity against mice bearing P388 leukemia implanted ip on day 0, after treatment with single iv dose 10 mg/kg on day 1.; type: functional
Mus musculus [14] = assay: Antitumor activity against mice bearing P388 leukemia implanted ip on day 0, after treatment with three po doses on day 1,5,9 when the tumor had become systemic; Inactive; type: functional, organism-based
Mus musculus [15] = assay: Antitumor activity against mice baering P388 leukemia (10e6 cells) implanted ip on day 0, after treatment with three ip doses (50 mg/kg) on day 5,9,13 when tumor became systemic.; type: functional; method in brief: as §4
Mus musculus [16] = assay: Antitumor activity (treated/control) against mice bearing B16 melanoma implanted ip on day 0, after treatment with 3 ip doses 0.0063 mg/kg on day 1,5,9 when tumor had become systemic.; type: functional; conditions: route intraperitoneal
Method in brief: (§5)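 Mice tumour-implanted on day 0 as in the P388 ip screen. Dosing was iv for P388 (day 1), po for P388 (days 1, 5, 9), and ip for L1210 (day 1) and for B16 melanoma (days 1, 5, 9). Efficacy is T/C % of mean survival time of treated over control mice, at the optimum dose.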

Mus musculus [17] = assay: Antitumor activity (treated/control) against mice bearing P388 leukemia implanted ip on day 0, after treatment with single iv dose 0.05 mg/kg on day 1.; type: functional; method in brief: as §5
Mus musculus [18] = assay: Antitumor activity (treated/control) against mice bearing L1210 leukemia implanted ip on day 0, after treatment with single ip dose 0.025 mg/kg on day 1.; type: functional; conditions: route intraperitoneal; method in brief: as §5
Calf thymus DNA [19] = assay: as §2; type: functional; conditions: Bos taurus; method in brief: as §3
Mus musculus [20] = assay: Antitumor activity (treated/control) against mice bearing P388 leukemia implanted ip on day 0, after treatment with three po doses 0.1 mg/kg on days1,5,9 when the tumor had become systemic; type: functional; method in brief: as §5
Mus musculus [21] = assay: Antitumor activity against mice baering P388 leukemia (10e6 cells) implanted ip on day 0, after treatment with single ip dose 0.25 mg/kg on day 1.; type: functional; conditions: route intraperitoneal; method in brief: as §4
Mus musculus [22] = assay: Antitumor activity against mice baering P388 leukemia (10e6 cells) implanted ip on day 0, after treatment with single ip dose 4.0 mg/kg on day 1.; type: functional; conditions: route intraperitoneal; method in brief: as §4
Mus musculus [23] = assay: Antitumor activity against mice baering P388 leukemia (10e6 cells) implanted ip on day 0, after treatment with three ip doses (0.5 mg/kg) on day 5,9,13 when tumor became systemic.; type: functional

Row | SMILES | ED50 (Nucleic Acid [1]) | ED50 (Nucleic Acid [2]) | ΔTm (Calf thymus DNA [4]) | logD [8] | further results
1 | COc1cccc2c1C(=N)c1c(O)c3c(c(O)c1C2=O)C[C@@](O)(C(O)CO)CC3OC1CC(N2CCOCC2C#N)C(O)C(C)O1 (stereo not given in full) | 580 nM | 75 nM | – | – | ΔTm (Calf thymus DNA [3]): 0.8 °C
2 | COc1cccc2c1C(=O)c1c(O)c3c(c(O)c1C2=O)C[C@@](O)(C(O)CO)CC3OC1CC(N2CCOCC2)C(O)C(C)O1.Cl (stereo not given in full) | 7500 nM | 3300 nM | 3.9 °C | – | T/C (Mus musculus [5]): >145%
3 | COc1cccc2c1C(=O)c1c(O)c3c(c(O)c1C2=O)C[C@@](O)(C(O)CO)CC3OC1CC(N2CCOCC2C#N)C(O)C(C)O1 (stereo not given in full) | 21 nM | 3 nM | 4.5 °C | 1.56 | T/C (Mus musculus [6]): 183%; T/C (Mus musculus [7]): 150%
4 | COc1cccc2c1C(=O)c1c(O)c3c(c(O)c1C2=O)C[C@@](O)(C(=O)CO)C[C@@H]3O[C@H]1C[C@H](N)[C@H](O)[C@H](C)O1.Cl [DOXORUBICIN HYDROCHLORIDE] | 1600 nM | 580 nM | 12.8 °C | – | T/C (Mus musculus [9]): 278%; T/C (Mus musculus [10]): 160%; T/C (Mus musculus [11]): 252%; T/C (Mus musculus [12]): 185%; T/C (Mus musculus [13]): 178%; T/C (Mus musculus [14]): inactive
5 | COc1cccc2c1C(=O)c1c(O)c3c(c(O)c1C2=O)C[C@@](O)(C(=O)CO)CC3OC1CC(N2CCOCC2)C(O)C(C)O1.Cl (stereo not given in full) | 710 nM | 170 nM | 9.6 °C | 1.73 | T/C (Mus musculus [6]): 182%
6 | COc1cccc2c1C(=O)c1c(O)c3c(c(O)c1C2=O)C[C@@](O)(C(C)O)CC3OC1CC(N2CCOCC2C#N)C(O)C(C)O1 (stereo not given in full) | 19 nM | 2 nM | 4.2 °C | – | –
7 | COc1cccc2c1C(=N)c1c(O)c3c(c(O)c1C2=O)C[C@@](O)(C(O)CO)CC3OC1CC(N2CCOCC2)C(O)C(C)O1.Cl (stereo not given in full) | > 100000 nM | 24000 nM | 1.6 °C | 1.43 | T/C (Mus musculus [15]): >161%
8 | COc1cccc2c1C(=O)c1c(O)c3c(c(O)c1C2=O)C[C@@](O)(C(C)O)CC3OC1CC(N2CCOCC2)C(O)C(C)O1 (stereo not given in full) | 2200 nM | 530 nM | 4.1 °C | 2.03 | –
9 | COc1cccc2c1C(=O)c1c(O)c3c(c(O)c1C2=O)C[C@@](O)(C(=O)CO)CC3OC1CC(N2CCOCC2C#N)C(O)C(C)O1 (stereo not given in full) | 3 nM | 0.53 nM | – | – | T/C (Mus musculus [16]): >148%; T/C (Mus musculus [17]): 152%; T/C (Mus musculus [18]): 164%; ΔTm (Calf thymus DNA [19]): 8.7 °C; T/C (Mus musculus [20]): >158%
10 | COc1cccc2c1C(=O)c1c(O)c3c(c(O)c1C2=O)C[C@@](O)(C(C)=O)CC3OC1CC(N2CCOCC2C#N)C(O)C(C)O1 (stereo not given in full) | 12 nM | 2 nM | 6.3 °C | – | T/C (Mus musculus [21]): 175%
11 | COc1cccc2c1C(=N)c1c(O)c3c(c(O)c1C2=O)C[C@@](O)(C(=O)CO)CC3OC1CC(N2CCOCC2)C(O)C(C)O1.Cl (stereo not given in full) | 2600 nM | 1300 nM | 4.3 °C | 1.8 | T/C (Mus musculus [22]): >215%
12 | COc1cccc2c1C(=O)c1c(O)c3c(c(O)c1C2=O)C[C@@](O)(C(C)=O)CC3OC1CC(N2CCOCC2)C(O)C(C)O1.Cl (stereo not given in full) | 760 nM | 100 nM | 6.6 °C | 2.31 | T/C (Mus musculus [21]): 155%
13 | COc1cccc2c1C(=N)c1c(O)c3c(c(O)c1C2=O)C[C@@](O)(C(=O)CO)CC3OC1CC(N2CCOCC2C#N)C(O)C(C)O1 (stereo not given in full) | 31 nM | 4.7 nM | – | 1.97 | T/C (Mus musculus [23]): 157%; ΔTm (Calf thymus DNA [3]): 3.2 °C
14 | COc1cccc2c1C(=O)c1c(O)c3c(c(O)c1C2=O)C[C@@](O)(C(C)=O)C[C@@H]3O[C@H]1C[C@H](N)[C@H](O)[C@H](C)O1.Cl [DAUNORUBICIN HYDROCHLORIDE] | 660 nM | 330 nM | 10.5 °C | 0.66 | T/C (Mus musculus [10]): 130%
